{"data": "Results from different studies", "matrix": "plasma", "note": "Compare with care: the assays were run in different laboratories."}
{"Compound": "OC[C@H]1O[C@@H](c2cc(Cc3ccc(C4CC4)cc3)c(Cl)c3c2CCO3)[C@H](O)[C@@H](O)[C@@H]1O", "system": "human", "setting": "oral, 0.3 mg, single dose, fed", "AUC(0-t)": "24.6 ng·h/mL"}
{"Compound": "C[C@@H](Oc1ccc(S(C)(=O)=O)cc1C(=O)N1C[C@@H]2C[C@]2(c2cc(C(F)(F)F)on2)C1)C(F)(F)F", "system": "human", "setting": "oral, 10 mg, single dose, fed", "AUC(0-t)": "1.81 µM·h"}
{"Compound": "CC(=O)N(C)[C@H]1CCN(C(=O)c2cnc3c(c2)C[C@](C)(c2ccc(F)cc2)N3)C1", "system": "male human", "setting": "oral, 15 mg, multiple doses, once daily", "AUC(0-t)": "1.88 µM·h"}
{"Compound": "CC(=O)O[C@H]1C(=O)[C@@]2(C)[C@H]([C@H](OC(=O)c3ccccc3)[C@]3(O)C[C@H](OC(=O)[C@H](O)[C@@H](NC(=O)c4ccccc4)c4ccccc4)C(C)=C1C3(C)C)[C@]1(OC(C)=O)CO[C@@H]1C[C@@H]2O", "system": "human", "setting": "intravenous, 80 mg/m²", "AUC(0-t)": "3.25 µM·h"}
{"Compound": "Cc1cc(-c2nccc3c2ccn3CC(=O)Nc2ccc(-c3cnccn3)cn2)ccn1", "system": "human", "setting": "oral, 7 mg, single dose", "AUC(0-t)": "0.498 µM·h"}
{"Compound": "COc1ccc(-c2c(Nc3ccccn3)[nH]c3c(C4=CCCCC4)c(-c4ccccc4)nn3c2=O)cc1", "system": "human", "setting": "oral, 100 mg once daily, multiple doses, steady state, patients", "AUC(0-t)": "66300 ng·h/mL"}
{"Compound": "COc1ccc2c(c1)CN(C(=O)CCN1CCC(Cc3ccccc3)CC1)CC[S@@+]2[O-]", "system": "male human", "setting": "intravenous, 0.4 mg/kg, healthy volunteers", "AUC(0-t)": "2410 ng·h/mL"}
{"Compound": "CC(C)n1c(C2CCNCC2)nc2c([N+](=O)[O-])c(Br)c(Br)cc21", "system": "human", "setting": "oral, 50 mg, patients", "AUC(0-t)": "451 ng·h/mL"}
